Test results from paper PMC3654155 (Bioorganic & medicinal chemistry letters, 2013).

Assays:
Rtt109 = settings: ref [14], [20]; cited from earlier work
Rtt109-Vps75 [1] = target: T1, Rtt109-Vps75 (Saccharomyces cerevisiae, UniProt Q07794); assay: Rtt109-Vps75 HAT reaction-rate assay with H3n21 peptide, released CoA quantified; type: biochemical; settings: for Vmax, acetyl-CoA titration: 50 nM Rtt109-Vps75, 15 µM H3n21
T1 sequence (Q07794 1-436): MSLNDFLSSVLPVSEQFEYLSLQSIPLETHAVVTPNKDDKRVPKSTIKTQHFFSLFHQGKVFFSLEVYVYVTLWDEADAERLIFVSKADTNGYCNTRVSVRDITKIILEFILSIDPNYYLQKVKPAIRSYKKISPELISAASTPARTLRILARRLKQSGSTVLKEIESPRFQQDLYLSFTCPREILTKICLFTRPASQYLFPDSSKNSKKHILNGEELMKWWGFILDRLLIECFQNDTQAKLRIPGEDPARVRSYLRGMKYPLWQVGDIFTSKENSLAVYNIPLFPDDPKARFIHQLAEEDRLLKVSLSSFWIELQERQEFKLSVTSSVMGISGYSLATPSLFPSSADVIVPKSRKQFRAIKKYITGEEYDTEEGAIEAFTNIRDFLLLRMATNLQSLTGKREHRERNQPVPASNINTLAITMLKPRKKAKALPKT
T1 sequence (P53853 1-264 partner): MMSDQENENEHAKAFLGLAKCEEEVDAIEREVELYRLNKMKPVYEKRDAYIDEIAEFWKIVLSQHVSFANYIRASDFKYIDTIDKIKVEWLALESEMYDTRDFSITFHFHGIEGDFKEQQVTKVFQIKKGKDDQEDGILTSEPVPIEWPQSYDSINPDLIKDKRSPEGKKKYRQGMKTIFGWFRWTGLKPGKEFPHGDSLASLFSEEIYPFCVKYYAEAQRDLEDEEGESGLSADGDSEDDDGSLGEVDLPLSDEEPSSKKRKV

Rtt109-Vps75 [2] = target: T1, Rtt109-Vps75; assay: Single-point HAT reactions, CoA formed by the end of a 30-minute reaction; type: biochemical; settings: data not shown
p300 [3] = target: T2, p300 (Homo sapiens, UniProt Q09472); assay: HAT-ELISA on; type: biochemical, mammalian; settings: 500 nM compound, 15 µg/ml p300
T2 sequence (Q09472 whole entry, species assumed): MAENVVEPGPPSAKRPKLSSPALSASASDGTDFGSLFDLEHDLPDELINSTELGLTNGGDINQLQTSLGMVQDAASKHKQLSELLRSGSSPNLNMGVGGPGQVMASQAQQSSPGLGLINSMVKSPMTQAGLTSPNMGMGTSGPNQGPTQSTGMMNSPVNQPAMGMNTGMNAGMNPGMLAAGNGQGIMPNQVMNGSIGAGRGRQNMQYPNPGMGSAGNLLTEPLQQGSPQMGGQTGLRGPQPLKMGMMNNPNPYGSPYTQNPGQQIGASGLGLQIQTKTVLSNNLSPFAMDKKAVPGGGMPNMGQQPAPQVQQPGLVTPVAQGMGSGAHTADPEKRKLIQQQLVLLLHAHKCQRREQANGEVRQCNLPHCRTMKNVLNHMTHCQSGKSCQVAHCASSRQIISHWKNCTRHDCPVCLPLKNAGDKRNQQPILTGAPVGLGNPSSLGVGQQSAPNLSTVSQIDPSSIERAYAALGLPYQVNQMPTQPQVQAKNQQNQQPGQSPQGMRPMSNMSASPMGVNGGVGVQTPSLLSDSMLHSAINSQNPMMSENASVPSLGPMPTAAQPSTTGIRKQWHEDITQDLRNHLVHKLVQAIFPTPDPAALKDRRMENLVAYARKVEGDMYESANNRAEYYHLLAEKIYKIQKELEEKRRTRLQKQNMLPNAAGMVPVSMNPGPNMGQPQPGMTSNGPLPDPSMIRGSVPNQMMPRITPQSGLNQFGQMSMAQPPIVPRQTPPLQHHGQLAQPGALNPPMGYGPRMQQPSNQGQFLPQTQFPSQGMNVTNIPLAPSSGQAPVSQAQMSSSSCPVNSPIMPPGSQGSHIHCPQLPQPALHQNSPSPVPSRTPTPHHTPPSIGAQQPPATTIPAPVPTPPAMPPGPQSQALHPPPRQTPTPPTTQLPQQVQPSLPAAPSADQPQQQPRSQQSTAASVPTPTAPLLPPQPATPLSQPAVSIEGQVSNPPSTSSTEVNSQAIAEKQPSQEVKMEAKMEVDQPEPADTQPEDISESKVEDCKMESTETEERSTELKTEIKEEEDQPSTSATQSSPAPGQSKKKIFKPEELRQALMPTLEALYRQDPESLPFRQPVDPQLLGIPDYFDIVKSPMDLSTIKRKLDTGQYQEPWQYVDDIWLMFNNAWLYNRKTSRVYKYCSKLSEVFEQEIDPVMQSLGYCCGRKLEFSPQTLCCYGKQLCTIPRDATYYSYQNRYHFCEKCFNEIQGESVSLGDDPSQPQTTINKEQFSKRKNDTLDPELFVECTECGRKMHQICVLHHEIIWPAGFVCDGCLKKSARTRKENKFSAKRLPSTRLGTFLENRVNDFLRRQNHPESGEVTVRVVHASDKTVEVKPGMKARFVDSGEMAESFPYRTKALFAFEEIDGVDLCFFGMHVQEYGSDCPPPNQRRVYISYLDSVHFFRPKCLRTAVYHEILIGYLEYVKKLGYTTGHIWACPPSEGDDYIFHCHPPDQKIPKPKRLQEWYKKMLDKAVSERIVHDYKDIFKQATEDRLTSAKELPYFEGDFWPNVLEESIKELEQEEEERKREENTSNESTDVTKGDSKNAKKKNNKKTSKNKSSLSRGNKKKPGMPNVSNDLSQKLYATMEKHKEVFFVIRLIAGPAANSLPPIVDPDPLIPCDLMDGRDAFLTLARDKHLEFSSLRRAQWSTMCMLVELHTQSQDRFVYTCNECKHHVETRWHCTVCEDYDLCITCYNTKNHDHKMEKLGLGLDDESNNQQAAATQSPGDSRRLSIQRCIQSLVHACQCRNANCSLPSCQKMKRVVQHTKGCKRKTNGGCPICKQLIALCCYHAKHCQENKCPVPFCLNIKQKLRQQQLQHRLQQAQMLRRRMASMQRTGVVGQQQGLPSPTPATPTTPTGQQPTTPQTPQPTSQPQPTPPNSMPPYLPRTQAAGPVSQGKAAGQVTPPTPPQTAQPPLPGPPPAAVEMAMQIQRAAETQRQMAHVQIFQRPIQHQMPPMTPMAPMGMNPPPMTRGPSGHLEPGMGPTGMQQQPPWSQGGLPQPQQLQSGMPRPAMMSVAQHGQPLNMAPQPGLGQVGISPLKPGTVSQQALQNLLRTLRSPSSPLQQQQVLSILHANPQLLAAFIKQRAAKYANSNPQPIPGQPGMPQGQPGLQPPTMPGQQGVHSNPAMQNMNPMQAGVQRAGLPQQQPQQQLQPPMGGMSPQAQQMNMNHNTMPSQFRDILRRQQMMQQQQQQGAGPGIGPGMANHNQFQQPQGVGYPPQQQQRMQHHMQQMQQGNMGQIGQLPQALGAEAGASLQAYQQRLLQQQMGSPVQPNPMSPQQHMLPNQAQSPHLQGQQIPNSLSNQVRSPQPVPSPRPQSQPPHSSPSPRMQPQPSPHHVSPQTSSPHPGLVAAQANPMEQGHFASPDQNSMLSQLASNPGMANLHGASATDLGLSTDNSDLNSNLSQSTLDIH

Saccharoyces cerevisiae [4] = assay: Cellular levels of H3K56ac; type: cell-based; settings: data not shown
Rtt109-Vps75 [5] = target: T1, Rtt109-Vps75; assay: Dialysis and time-course tests of tight binding to Rtt109-Vps75; type: biochemical
[6] = Solubility limit in HAT assays; type: physicochemical; settings: not tested above 100 µM
Saccharoyces cerevisiae [7] = assay: Sensitivity to the DNA damaging agent camptothecin; type: cell-based; settings: data not shown
Rtt109-Vps75 [8] = target: T1, Rtt109-Vps75; assay: HAT-ELISA of H3K56 acetylation on; type: biochemical; settings: 500 nM compound, 50 nM Rtt109, 50 nM Vps75, 30 min, 30°C
C. albicans [9] = assay: Sensitivity to the DNA damaging agent camptothecin; type: cell-based; settings: data not shown
C. albicans [10] = assay: Cellular levels of H3K56ac; type: cell-based; settings: data not shown
p300 [11] = target: T2, p300; assay: p300 HAT reaction-rate assay with H3n21 peptide; type: biochemical, mammalian
In short: (§1)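 Enzyme: 3.1 µg/ml (61 nM) Gcn5 or 15 µg/ml p300, with 15 µM H3n21 peptide. Enzyme and peptide pre-incubated with DMSO or test compound for 5 min at 30°C. Reactions started with 30 µM acetyl-CoA. Released CoA quantified every 2 min over the first 10 min. Rate derived by linear regression of product versus time. Compound capped at 100 µM. For p300, single-point assays were also run at 0.5–2 µM compound.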

Gcn5 = Gcn5 (Saccharomyces cerevisiae, UniProt Q03330); assay: Gcn5 HAT reaction-rate assay with H3n21 peptide; type: biochemical
Sequence of Gcn5 (Q03330 whole entry): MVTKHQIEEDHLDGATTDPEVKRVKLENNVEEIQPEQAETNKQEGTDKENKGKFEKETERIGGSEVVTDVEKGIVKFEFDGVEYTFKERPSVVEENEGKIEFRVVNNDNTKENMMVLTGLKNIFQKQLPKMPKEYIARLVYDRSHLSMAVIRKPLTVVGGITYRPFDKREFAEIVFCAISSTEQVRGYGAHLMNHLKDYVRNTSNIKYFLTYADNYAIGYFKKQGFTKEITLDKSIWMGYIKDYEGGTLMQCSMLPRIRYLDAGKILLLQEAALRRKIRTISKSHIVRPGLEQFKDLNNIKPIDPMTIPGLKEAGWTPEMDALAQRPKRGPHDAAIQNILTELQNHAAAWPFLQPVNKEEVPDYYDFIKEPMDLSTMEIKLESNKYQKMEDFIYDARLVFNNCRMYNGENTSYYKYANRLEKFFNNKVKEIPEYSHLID
In short: as §1

Rtt109/Asf1 = Rtt109/Asf1 (Saccharomyces cerevisiae, UniProt Q07794); assay: HAT-ELISA of H3K56 acetylation on; type: biochemical; settings: 500 nM compound, 50 nM Rtt109, 400 nM Asf1N, 30 min, 30°C
In short: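 Reaction mix: 50 nM Rtt109, 400 nM Asf1N and […] (H3-H4)2 tetramers, pre-incubated 5 min with DMSO or 500 nM test compound. Started with 15 µM acetyl-CoA, with water as the no-substrate control, then incubated 30 min at 30°C. H3K56ac detected by ELISA with H3K56ac-specific rabbit antiserum. Signal normalised to DMSO plus acetyl-CoA.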

With CC(=O)N[C@@H](CCCCNC(=O)CSCCNC(=O)CCNC(=O)[C@H](O)C(C)(C)COP(=O)(O)OP(=O)(O)OC[C@H]1O[C@@H](n2cnc3c(N)ncnc32)[C@H](O)[C@@H]1OP(=O)(O)O)C(N)=O [Lys-CoA] as the molecule, how does the “effect on Rtt109 catalysis” value (Rtt109) read?
The value was “do not affect Rtt109 catalysis”.

Which results are given for CCC1(c2ccccc2)NC(=O)N(CC(=O)N(C)Cc2c(F)cccc2Cl)C1=O (stereo not shown) [SAR9]?
effect on reaction rates, dose response (Rtt109-Vps75 [1]; 100 nM – 1 µM compound, 50 nM Rtt109-Vps75): minimal inhibition even at the highest concentration tested; inhibition of acetylation by Rtt109-Vps75 in single-point HAT reactions (Rtt109-Vps75 [2]): not as potent as compound 1

Which results are given for CCCC1(c2ccccc2)NC(=O)N(CC(=O)N(C)Cc2c(F)cccc2Cl)C1=O (stereo not shown) [compound 1, N-[(2-chloro-6-fluorophenyl)methyl]-2-(2,5-dioxo-4-phenyl-4-propylimidazolidin-1-yl)-N-methylacetamide]?
inhibition of p300 HAT activity on (H3-H4)2 tetramers (p300 [3]): no inhibitory effect; effect on cellular levels of H3K56ac (Saccharoyces cerevisiae [4]): have not observed that compound 1 is able to affect; preference for inhibition of Rtt109 over p300 and Gcn5 (Rtt109-Vps75 [1]): greater than two order of magnitude preference; Vmax, acetyl-CoA titration (Rtt109-Vps75 [1]; 30 µM compound 1): 1.46 ± 0.08 nM/s; Vmax, acetyl-CoA titration (Rtt109-Vps75 [1]; 60 µM compound 1): 0.68 ± 0.09 nM/s; inhibition of Rtt109-Vps75 in single point enzyme assay (Rtt109-Vps75 [1]; 0.5 – 2 µM compound): inhibited Rtt109; time course of inhibition (Rtt109-Vps75 [5]; 1 µM Rtt109-Vps75 with 1.0 µM compound 1, incubated 0-60 minutes on ice): the degree of inhibition increased during the entire 60 minutes; mode of inhibition (Rtt109-Vps75 [5]; from substrate titrations, dialysis and enzyme-concentration dependence): tight or perhaps irreversible inhibitor; solubility in assay [6]: solubility limitations; effect on sensitivity to camptothecin (Saccharoyces cerevisiae [7]): have not observed that compound 1 is able to affect; inhibition of H3K56 acetylation by Rtt109-Vps75 (Rtt109-Vps75 [8]): inhibited acetylation; effect on sensitivity to camptothecin (C. albicans [9]): have not observed that compound 1 is able to affect; effect on cellular levels of H3K56ac (C. albicans [10]): have not observed that compound 1 is able to affect; inhibition of p300 in single point enzyme assay (p300 [11]; 0.5 – 2 µM compound): without inhibiting p300; enzyme reaction rate remaining, p300 (p300 [11]; compound up to 100 µM, 15 µg/ml p300): ≥ 80 % activity; inhibition of HAT activity of p300 (p300 [11]; dose response up to 100 µM): did not significantly inhibit; enzyme reaction rate remaining, Gcn5 (Gcn5; compound up to 100 µM, 61 nM Gcn5): ≥ 80 % activity; inhibition of HAT activity of Gcn5 (Gcn5; dose response up to 100 µM): did not significantly inhibit; inhibition of H3K56 acetylation by Rtt109/Asf1 (Rtt109/Asf1): inhibited acetylation
